Screening data: PubChem BioAssay, Johns Hopkins Ion Channel Center
TRPC6 inhibitor – inhibitors of mouse TRPC6 channel. Q61143. HEK293-TRPC6, membrane potential dye, ACh-evoked depolarization; hits give low values. B-score at 10 µM. 1.1% of 310,000 active;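 active = B-score under library mean minus 3 SD, initial fluorescence not abnormally high, positive integrated signal ratio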;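 also: B-score derived from integrated fluorescence ratio over the kinetic read; more negative B-score means stronger inhibition of depolarization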
TRPC4 block – blocks the mouse TRPC4 cation channel; Q9QUQ5; HEK293 TRPC4beta/mu-opioid, DAMGO-evoked Fluo4 calcium flux; hits give low values; B-score at 10 µM; 0.39% of 300,000 active; AID 2247;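 active = B-score over 3 SD under the library average, no early fluorescence shift, positive overall ratio signal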
Target sequence (Q9QUQ5 whole entry, looked up): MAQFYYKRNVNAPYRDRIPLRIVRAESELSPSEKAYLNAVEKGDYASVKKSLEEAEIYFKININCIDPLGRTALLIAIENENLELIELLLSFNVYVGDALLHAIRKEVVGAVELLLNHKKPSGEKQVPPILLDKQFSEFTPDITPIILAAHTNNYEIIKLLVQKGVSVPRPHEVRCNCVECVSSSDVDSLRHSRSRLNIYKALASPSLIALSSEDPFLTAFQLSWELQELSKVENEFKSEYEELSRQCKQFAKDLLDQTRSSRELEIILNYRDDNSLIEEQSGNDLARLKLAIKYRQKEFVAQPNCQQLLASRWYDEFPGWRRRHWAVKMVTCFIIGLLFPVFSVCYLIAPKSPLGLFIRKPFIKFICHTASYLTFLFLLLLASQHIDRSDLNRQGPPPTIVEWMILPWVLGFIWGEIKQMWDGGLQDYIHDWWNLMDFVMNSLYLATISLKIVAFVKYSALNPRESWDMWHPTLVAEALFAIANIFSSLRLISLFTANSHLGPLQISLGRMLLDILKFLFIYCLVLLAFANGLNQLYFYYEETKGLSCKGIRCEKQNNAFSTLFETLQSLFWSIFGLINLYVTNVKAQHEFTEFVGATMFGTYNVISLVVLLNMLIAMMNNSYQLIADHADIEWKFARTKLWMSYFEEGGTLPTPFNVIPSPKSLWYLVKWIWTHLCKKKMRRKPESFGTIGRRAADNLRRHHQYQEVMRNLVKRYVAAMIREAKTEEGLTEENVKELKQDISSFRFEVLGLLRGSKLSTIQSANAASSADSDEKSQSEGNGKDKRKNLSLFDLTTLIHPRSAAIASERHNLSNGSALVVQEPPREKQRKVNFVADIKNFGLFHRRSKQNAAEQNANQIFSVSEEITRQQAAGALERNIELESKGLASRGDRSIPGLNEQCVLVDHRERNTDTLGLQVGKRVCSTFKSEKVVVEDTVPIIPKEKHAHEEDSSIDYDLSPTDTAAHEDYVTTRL
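Test system – stable TRPC4beta/mu-opioid receptor HEK293 cells · Probe or stimulus – DAMGO, a submaximal dose followed by a maximal one · Dosing – one concentration per compound · Signal – Fluo4 calcium fluorescence by kinetic imaging, 5 s 1 Hz baseline · Evaluation – per-well B score of integrated baseline-normalized Fluo4 ratio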
TRPC4 act – activators of mouse TRPC4 channel; Q9QUQ5; HEK293 TRPC4beta/mu-opioid, Fluo4 calcium fluorescence; hits give high values; B-score at 10 µM; 0.49% of 310,000 active; AID 2237;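 active = B-score above 5 SD of library B-scores, and initial fluorescence ratio not above library mean plus 5 SD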;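 also: positive B-score marks a calcium rise read as TRPC4 activation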
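Assay system: HEK293 stable line with TRPC4beta plus mu-opioid receptor. Times: dye 45 min RT, read 110 s. Measured by: kinetic Fluo4 calcium fluorescence. Measure: B score of integrated ratio. Controls: assay buffer as low control, maximal DAMGO as high control.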
TRPC4 PAM – TRPC4 (mouse) allosteric potentiation | 0.42% of 310,000 active | HEK293 TRPC4beta/mu-opioid, DAMGO EC20, Fluo-4 Ca2+ flux; hits give high values | B-score at 10 µM | AID 2227;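 active = B-score of calcium response area above 5 SD of library B-scores, with initial fluorescence ratio within 5 SD of library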;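 also: B-score of integrated fluorescence ratio over time as area under calcium response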
TRPC6 act – activators of mouse TRPC6 channel. Q61143. HEK293-TRPC6 membrane potential dye fluorescence; hits give high values. B-score at 10 µM. 0.13% of 310,000 active;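 active = B-score of the integrated fluorescence ratio above library mean plus 3 SD, and starting fluorescence ratio within library mean plus 5 SD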;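 also: higher score means more depolarization so channel activation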
Numbers without * were called inactive. An excerpt weighted towards active compounds, which were near 2.3% of everything screened.

`N#Cc1ccc(C(=O)Nc2nnc(-c3cccs3)o2)cc1` gave TRPC6 inhibitor inactive, TRPC4 block inactive, TRPC4 act inactive, TRPC4 PAM inactive and TRPC6 act inactive.
Screening CCOc1ccc(-n2c(-c3ccc(OC)cc3)c[n+]3c2CCCCC3)cc1 returned TRPC6 inhibitor inactive, TRPC4 block inactive, TRPC4 act inactive, TRPC4 PAM inactive and TRPC6 act inactive.
Cc1ccn2c(-c3csc(NCc4ccco4)n3)c(C)nc2c1 was read as TRPC6 inhibitor inactive, TRPC4 block -6*, TRPC4 act inactive, TRPC4 PAM inactive and TRPC6 act inactive.
CSc1ccc2nnc(-c3cccc(F)c3)n2n1 was read as TRPC6 inhibitor inactive, TRPC4 block inactive, TRPC4 act inactive, TRPC4 PAM 21* and TRPC6 act inactive.
Screening COCCn1c(SCc2nc3ccccc3c(=O)[nH]2)nc2ccccc2c1=O returned TRPC6 inhibitor inactive, TRPC4 block inactive, TRPC4 act inactive, TRPC4 PAM inactive and TRPC6 act inactive.
O=C(c1ccccc1)N(Cc1ccccc1)c1ccccn1 was read as TRPC6 inhibitor inactive, TRPC4 block inactive, TRPC4 act inactive, TRPC4 PAM inactive and TRPC6 act inactive.
Screening CC(C)C[C@H](NC(=O)N1c2ccccc2NC(=O)[C@@H]1C(C)C)C(=O)N[C@@H](Cc1ccccc1)C(=O)O returned TRPC6 inhibitor inactive, TRPC4 block inactive, TRPC4 act inactive, TRPC4 PAM inactive and TRPC6 act inactive.
Screening COc1cc(OC)cc(C2=NC3(CCC(C)CC3)NC2=S)c1 (stereo not drawn) returned TRPC6 inhibitor inactive, TRPC4 block inactive, TRPC4 act inactive, TRPC4 PAM inactive and TRPC6 act inactive.
Cc1ccc(-n2cc(CNC(C)Cn3cncn3)c(-c3ccc(F)cc3)n2)cc1 (stereo not drawn) was read as TRPC6 inhibitor inactive, TRPC4 block inactive, TRPC4 act 64*, TRPC4 PAM inactive and TRPC6 act inactive.
O=C(CN1CCCCCC1)Nc1ccccc1Oc1ccccc1 was read as TRPC6 inhibitor inactive, TRPC4 block -6*, TRPC4 act inactive, TRPC4 PAM inactive and TRPC6 act inactive.
COc1ccc(CCNC(=O)C2CCN(C(=O)c3ccc(C(C)(C)C)cc3)CC2)cc1 was read as TRPC6 inhibitor inactive, TRPC4 block inactive, TRPC4 act inactive, TRPC4 PAM 17* and TRPC6 act inactive.
Screening COc1ccccc1N(CC(=O)NCC1CCCO1)C(=O)CNS(=O)(=O)c1ccc(Cl)cc1 (stereo not drawn) returned TRPC6 inhibitor inactive, TRPC4 block inactive, TRPC4 act inactive, TRPC4 PAM inactive and TRPC6 act inactive.
CCSC1=N/C(=C\c2ccc(C(=O)O)cc2)C(=O)S1 was read as TRPC6 inhibitor inactive, TRPC4 block inactive, TRPC4 act inactive, TRPC4 PAM inactive and TRPC6 act inactive.
Screening COC(=O)c1ccc(CN2CCC(n3nccc3NC(=O)C3CC3)CC2)cc1 returned TRPC6 inhibitor inactive, TRPC4 block inactive, TRPC4 act inactive, TRPC4 PAM inactive and TRPC6 act inactive.
For COc1ccc(CN2CCN(CC(O)Cn3c4ccccc4c4ccccc43)CC2)cc1 (stereo not drawn) the results were TRPC6 inhibitor inactive, TRPC4 block inactive, TRPC4 act 79*, TRPC4 PAM inactive and TRPC6 act inactive.
`N=c1ccn(Cc2ccc(Cl)cc2)cc1` gave TRPC6 inhibitor inactive, TRPC4 block inactive, TRPC4 act inactive, TRPC4 PAM inactive and TRPC6 act inactive.
Screening CN(CCO)c1c2c(nc3cc(-c4cccc(F)c4)nn13)CCCC2 returned TRPC6 inhibitor inactive, TRPC4 block inactive, TRPC4 act inactive, TRPC4 PAM inactive and TRPC6 act inactive.
Screening Cc1nn(-c2ccccc2)c(N2CCCC2)c1/C=N/NC(=S)Nc1ccccc1F returned TRPC6 inhibitor inactive, TRPC4 block inactive, TRPC4 act inactive, TRPC4 PAM inactive and TRPC6 act inactive.
`Cc1cccc(NC(=S)NCC(c2cccnc2)N(C)C)c1` (stereo not drawn) gave TRPC6 inhibitor inactive, TRPC4 block inactive, TRPC4 act 103*, TRPC4 PAM inactive and TRPC6 act inactive.
For CCOc1ccc(CCNC(=O)COC(=O)c2ccc(C)c([N+](=O)[O-])c2)cc1OCC the results were TRPC6 inhibitor inactive, TRPC4 block inactive, TRPC4 act inactive, TRPC4 PAM inactive and TRPC6 act inactive.
`O=C(NCC1c2ccccc2CCN1C(=O)CN1C(=O)c2ccccc2C1=O)C1CCCCC1` (stereo not drawn) gave TRPC6 inhibitor inactive, TRPC4 block inactive, TRPC4 act inactive, TRPC4 PAM inactive and TRPC6 act inactive.
For CCOc1ccc(S(=O)(=O)N2CCN(C(=S)NC3CC3)CC2)cc1 the results were TRPC6 inhibitor inactive, TRPC4 block inactive, TRPC4 act inactive, TRPC4 PAM 18* and TRPC6 act inactive.
For CCn1c(N2CCN(C(=S)NCCc3ccccc3)CC2)nc2ccccc21 the results were TRPC6 inhibitor inactive, TRPC4 block inactive, TRPC4 act 87*, TRPC4 PAM inactive and TRPC6 act inactive.
For CCCCNC(=O)C1CCC(CNS(=O)(=O)c2ccc(C)cc2)CC1 (stereo not drawn) the results were TRPC6 inhibitor inactive, TRPC4 block inactive, TRPC4 act inactive, TRPC4 PAM inactive and TRPC6 act inactive.
Screening C/C(=N/Nc1ccnc2cc(Cl)ccc12)c1ccc(N)cc1 returned TRPC6 inhibitor inactive, TRPC4 block inactive, TRPC4 act 63*, TRPC4 PAM inactive and TRPC6 act inactive.
`Cc1nn(CC(=O)Nc2ccc(S(=O)(=O)N(C)C)cc2)c(C)c1[N+](=O)[O-]` gave TRPC6 inhibitor inactive, TRPC4 block inactive, TRPC4 act inactive, TRPC4 PAM inactive and TRPC6 act inactive.
CN(C)c1ccc([N+](=O)[O-])cc1C(=O)NCC(c1ccco1)N(C)C (stereo not drawn) was read as TRPC6 inhibitor inactive, TRPC4 block -5*, TRPC4 act inactive, TRPC4 PAM inactive and TRPC6 act inactive.
Screening CN1CCN(CCNC(=O)c2ccc3nc(-c4ccc(F)cc4)c(-c4ccc(F)cc4)nc3c2)CC1 returned TRPC6 inhibitor inactive, TRPC4 block inactive, TRPC4 act inactive, TRPC4 PAM inactive and TRPC6 act inactive.
Screening CN1CCN(Cc2nc3c(c(=O)[nH]c(=O)n3C)n2Cc2c(F)cccc2Cl)CC1 returned TRPC6 inhibitor inactive, TRPC4 block inactive, TRPC4 act 80*, TRPC4 PAM 20* and TRPC6 act inactive.
For CCCCCCn1c(=O)[nH]c2c(c1=O)CCC2 the results were TRPC6 inhibitor inactive, TRPC4 block inactive, TRPC4 act inactive, TRPC4 PAM inactive and TRPC6 act inactive.
